Source: ChEMBL document CHEMBL3400126, “Benzo-fused lactams from a diversity-oriented synthesis (DOS) library as inhibitors of scavenger receptor BI (SR-BI)-mediated lipid uptake” (Bioorg Med Chem Lett, 2015)

Columns and labels:
CHO = assay: Cytotoxicity against CHO cells after 24 hrs by CellTiterGlo assay; assay type: cell-based, Cricetulus griseus; conditions: chinese hamster
Procedure, shortened: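 IdlA[mSR-BI] cells (CHO overexpressing mouse SR-BI) incubated with compound for 24 h; cellular ATP levels read by CellTiter-Glo luminescence.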

[1] = target: T1, Scavenger receptor class B member 1 (Mus musculus, UniProt Q61009); assay: Inhibition of mouse SR-B1 overexpressed in CHO cells assessed as inhibition of transfer of the fluorescent lipid DiI from HDL particles to cells after 3 hrs; assay type: cell-based
T1 sequence (Q61009 whole entry): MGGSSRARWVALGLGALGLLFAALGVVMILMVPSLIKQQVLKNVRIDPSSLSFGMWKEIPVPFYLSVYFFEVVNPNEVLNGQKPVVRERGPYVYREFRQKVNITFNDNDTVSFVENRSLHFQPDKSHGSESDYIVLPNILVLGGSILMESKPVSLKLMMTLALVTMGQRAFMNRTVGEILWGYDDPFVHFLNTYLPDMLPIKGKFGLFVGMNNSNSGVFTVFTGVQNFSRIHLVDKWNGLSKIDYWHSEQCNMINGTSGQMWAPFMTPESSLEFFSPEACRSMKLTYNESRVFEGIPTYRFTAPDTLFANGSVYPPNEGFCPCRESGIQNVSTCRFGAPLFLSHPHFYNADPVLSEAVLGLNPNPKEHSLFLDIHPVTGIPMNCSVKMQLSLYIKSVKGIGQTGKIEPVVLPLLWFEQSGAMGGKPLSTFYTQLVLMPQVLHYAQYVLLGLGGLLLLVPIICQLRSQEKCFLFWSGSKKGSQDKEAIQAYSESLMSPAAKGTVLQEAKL
Procedure, shortened: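 Primary assay: uptake of fluorescent lipid DiI from DiI-labeled HDL particles into IdlA[mSR-BI] cells, i.e. CHO cells overexpressing mouse SR-BI. Read-out is cell-associated DiI fluorescence. Compounds that quenched DiI-HDL fluorescence in a dose-dependent manner were excluded by counterscreen. 1 μM BLT-1 served as positive control.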

Compound | IC50 [1] [nM] | Activity (CHO)
COc1ccc(S(=O)(=O)N(C)C[C@@H]2Oc3ccc(NC(=O)Cc4cn(C)c5ccccc45)cc3C(=O)N([C@H](C)CO)C[C@H]2C)cc1 | 2000 | Non-toxic
C[C@@H]1CN([C@H](C)CO)C(=O)c2cc(NC(=O)Cc3cn(C)c4ccccc34)ccc2O[C@H]1CN(C)C(=O)Nc1ccccc1 | 4900 | Non-toxic
C[C@H]1CN([C@@H](C)CO)C(=O)c2cc(NC(=O)Cc3cn(C)c4ccccc34)ccc2O[C@@H]1CN(C)S(=O)(=O)c1ccc(Cl)cc1 | 17400 | Non-toxic
C[C@@H]1CN([C@H](C)CO)C(=O)c2cc(NC(=O)Cc3cn(C)c4ccccc34)ccc2O[C@H]1CN(C)S(=O)(=O)c1cccs1 | 2400 | Non-toxic
C[C@@H]1CN([C@H](C)CO)C(=O)c2cc(NS(=O)(=O)c3ccc(F)cc3)ccc2O[C@H]1CN(C)S(=O)(=O)c1ccc(Cl)cc1 | 14000 | Non-toxic
CNC[C@@H]1Oc2ccc(NC(=O)Cc3cn(C)c4ccccc34)cc2C(=O)N([C@H](C)CO)C[C@H]1C | > 25000 | Non-toxic
Cc1noc(C)c1NC(=O)Nc1ccc2c(c1)C(=O)N([C@H](C)CO)C[C@@H](C)[C@H](CN(C)S(=O)(=O)c1ccc(Cl)cc1)O2 | 7100 | Non-toxic
C[C@@H]1CN([C@H](C)CO)C(=O)c2cc(NC(=O)Cc3cn(C)c4ccccc34)ccc2O[C@@H]1CN(C)S(=O)(=O)c1ccc(Cl)cc1 |  | Non-toxic
CC(C)NC(=O)Nc1cccc2c1O[C@@H](CN(C)S(=O)(=O)c1ccc(Cl)cc1)[C@H](C)CN([C@H](C)CO)C2=O | > 25000 | Non-toxic
C[C@@H]1CN([C@H](C)CO)C(=O)c2cc(NC(=O)Cc3cn(C)c4ccccc34)ccc2O[C@H]1CN(C)S(=O)(=O)c1ccccc1 | 220 | Non-toxic
COc1ccc(CN(C)C[C@@H]2Oc3ccc(NC(=O)Cc4cn(C)c5ccccc45)cc3C(=O)N([C@H](C)CO)C[C@H]2C)cc1 | 2600 | Non-toxic
C[C@@H]1CN([C@H](C)CO)C(=O)c2cc(NC(=O)Cc3cn(C)c4ccccc34)ccc2O[C@H]1CN(C)Cc1ccc(Cl)c(Cl)c1 | > 25000 | Non-toxic
C[C@@H]1CN([C@H](C)CO)C(=O)c2cc(NC(=O)C3CCCCC3)ccc2O[C@H]1CN(C)S(=O)(=O)c1cccc(Cl)c1 |  | Non-toxic
C[C@@H]1CN([C@H](C)CO)C(=O)c2cc(NC(=O)Nc3ccc(F)cc3)ccc2O[C@H]1CN(C)S(=O)(=O)c1ccc(Cl)cc1 | 92 | Non-toxic
C[C@@H]1CN([C@H](C)CO)C(=O)c2cc(NC(=O)Cc3cn(C)c4ccccc34)ccc2O[C@H]1CN(C)Cc1ccccc1 | 1600 | Non-toxic
C[C@@H]1CN([C@H](C)CO)C(=O)c2cc(NC(=O)C3CCCCC3)ccc2O[C@H]1CN(C)S(=O)(=O)c1ccc(Cl)cc1 | 54 | Non-toxic
C[C@@H]1CN([C@H](C)CO)C(=O)c2cc(N(C)C)ccc2O[C@H]1CN(C)S(=O)(=O)c1ccc(Cl)cc1 | 630 | Non-toxic
C[C@@H]1CN([C@H](C)CO)C(=O)c2cc(NC(=O)Cc3cn(C)c4ccccc34)ccc2O[C@H]1CN(C)Cc1ccc(C(F)(F)F)cc1 | 650 | Non-toxic
C[C@@H]1CN([C@H](C)CO)C(=O)c2cc(NC(=O)Cc3cn(C)c4ccccc34)ccc2O[C@H]1CN(C)C(=O)NC1CCCCC1 | 9200 | Non-toxic
C[C@@H]1CN([C@@H](C)CO)C(=O)c2cc(NC(=O)Cc3cn(C)c4ccccc34)ccc2O[C@H]1CN(C)S(=O)(=O)c1ccc(Cl)cc1 | 910 | Non-toxic
C[C@@H]1CN([C@H](C)CO)C(=O)c2cc(NS(=O)(=O)c3ccccc3)ccc2O[C@H]1CN(C)S(=O)(=O)c1ccc(Cl)cc1 | 3200 | Non-toxic

Further lines, with some results ahead:

IC50 [1] [nM] | Compound | Activity (CHO)
9200 | C[C@@H]1CN([C@H](C)CO)C(=O)c2cc(NC(=O)Cc3cn(C)c4ccccc34)ccc2O[C@H]1CN(C)CC1CCCCC1 | Non-toxic
> 25000 | C[C@@H]1CN([C@H](C)CO)C(=O)c2cc(NC(=O)C3CCCCC3)ccc2O[C@H]1CN(C)C(=O)c1ccc(Cl)cc1 | Non-toxic
8000 | COC[C@@H](C)N1C[C@@H](C)[C@H](CN(C)S(=O)(=O)c2ccc(Cl)cc2)Oc2ccc(NC(=O)NC(C)C)cc2C1=O | Non-toxic
> 25000 | C[C@@H]1CN([C@H](C)CO)C(=O)c2cc(NC(=O)C3CCOCC3)ccc2O[C@H]1CN(C)S(=O)(=O)c1ccc(Cl)cc1 | Non-toxic
> 25000 | C[C@H](CO)N1C[C@H](C)[C@H](CN(C)S(=O)(=O)c2ccc(Cl)cc2)Oc2ccc(NC(=O)Cc3cn(C)c4ccccc34)cc2C1=O | Non-toxic
> 25000 | C[C@@H]1CN([C@H](C)CO)C(=O)c2cc(NC(=O)Nc3ccccc3)ccc2O[C@H]1CN(C)S(=O)(=O)c1ccc(Cl)cc1 | Non-toxic
560 | C[C@@H]1CN([C@H](C)CO)C(=O)c2cc(NC(=O)Cc3cn(C)c4ccccc34)ccc2O[C@H]1CN(C)S(=O)(=O)c1ccc(F)cc1 | Non-toxic
9900 | CC(C)NC(=O)Nc1ccc2c(c1)C(=O)N(C(C)C)C[C@@H](C)[C@H](CN(C)S(=O)(=O)c1ccc(Cl)cc1)O2 | Non-toxic
18000 | C[C@@H]1CN([C@H](C)CO)C(=O)c2cc(NC(=O)Cc3cn(C)c4ccccc34)ccc2O[C@H]1CN(C)C | Non-toxic
1600 | C[C@@H]1CN([C@H](C)CO)C(=O)c2cc(NS(C)(=O)=O)ccc2O[C@H]1CN(C)S(=O)(=O)c1ccc(Cl)cc1 | Non-toxic
1300 | C[C@@H]1CN([C@H](C)CO)C(=O)c2cc(NC(=O)Cc3cn(C)c4ccccc34)ccc2O[C@H]1CN(C)Cc1ccncc1 | Non-toxic
> 25000 | C[C@@H]1CN([C@H](C)CN(C)C)C(=O)c2cc(NC(=O)Cc3cn(C)c4ccccc34)ccc2O[C@H]1CN(C)S(=O)(=O)c1ccc(Cl)cc1 | Non-toxic
890 | C[C@@H]1CN([C@H](C)CO)C(=O)c2cc(NC(=O)Cc3cn(C)c4ccccc34)ccc2O[C@H]1CN(C)Cc1ccc2c(c1)OCO2 | Non-toxic
> 25000 | C[C@@H]1CN([C@H](C)CN)C(=O)c2cc(NC(=O)Cc3cn(C)c4ccccc34)ccc2O[C@H]1CN(C)S(=O)(=O)c1ccc(Cl)cc1 | Non-toxic
2100 | C[C@@H]1CN([C@H](C)CO)C(=O)c2cc(NC(=O)C3CC3)ccc2O[C@H]1CN(C)S(=O)(=O)c1ccc(Cl)cc1 | Non-toxic
5000 | C[C@@H]1CN([C@H](C)CO)C(=O)c2cc(NC(=O)CCN3CCOCC3)ccc2O[C@H]1CN(C)S(=O)(=O)c1ccc(Cl)cc1 | Non-toxic
9900 | C[C@@H]1CN([C@H](C)CO)C(=O)c2cc(NC(=O)Cc3cn(C)c4ccccc34)ccc2O[C@H]1CN(C)S(C)(=O)=O | Non-toxic
10000 | C[C@@H]1CN([C@@H](C)CO)C(=O)c2cc(NC(=O)Cc3cn(C)c4ccccc34)ccc2O[C@@H]1CN(C)S(=O)(=O)c1ccc(Cl)cc1 | Non-toxic
260 | C[C@@H]1CN([C@H](C)CO)C(=O)c2cc(NC(=O)CCC(F)(F)F)ccc2O[C@H]1CN(C)S(=O)(=O)c1ccc(Cl)cc1 | Non-toxic
10000 | C[C@@H]1CN([C@H](C)CO)C(=O)c2cc(NC(=O)Cn3cnnn3)ccc2O[C@H]1CN(C)S(=O)(=O)c1ccc(Cl)cc1 | Non-toxic
> 25000 | C[C@@H]1CN([C@H](C)CO)C(=O)c2cc(NC(=O)CCCN(C)C)ccc2O[C@H]1CN(C)S(=O)(=O)c1ccc(Cl)cc1 | Non-toxic
300 | COc1ccc(NC(=O)Nc2ccc3c(c2)C(=O)N([C@H](C)CO)C[C@@H](C)[C@H](CN(C)S(=O)(=O)c2ccc(Cl)cc2)O3)cc1 | Non-toxic
12300 | C[C@H]1CN([C@@H](C)CO)C(=O)c2cc(NC(=O)Cc3cn(C)c4ccccc34)ccc2O[C@H]1CN(C)S(=O)(=O)c1ccc(Cl)cc1 | Non-toxic
180 | C[C@@H]1CN([C@H](C)CO)C(=O)c2cc(NC(=O)C3CCCCC3)ccc2O[C@H]1CN(C)S(=O)(=O)c1ccccc1Cl | Non-toxic
350 | C[C@@H]1CN([C@H](C)CO)C(=O)c2cc(NC(=O)NC3CCCCC3)ccc2O[C@H]1CN(C)S(=O)(=O)c1ccc(Cl)cc1 | Non-toxic
190 | Cc1noc(C)c1S(=O)(=O)Nc1ccc2c(c1)C(=O)N([C@H](C)CO)C[C@@H](C)[C@H](CN(C)S(=O)(=O)c1ccc(Cl)cc1)O2 | Non-toxic
